For experiment [1], the target named is T1, Flavin-dependent thymidylate synthase (Mycobacterium tuberculosis) (UniProt P9WG57).
T1 sequence (whole entry): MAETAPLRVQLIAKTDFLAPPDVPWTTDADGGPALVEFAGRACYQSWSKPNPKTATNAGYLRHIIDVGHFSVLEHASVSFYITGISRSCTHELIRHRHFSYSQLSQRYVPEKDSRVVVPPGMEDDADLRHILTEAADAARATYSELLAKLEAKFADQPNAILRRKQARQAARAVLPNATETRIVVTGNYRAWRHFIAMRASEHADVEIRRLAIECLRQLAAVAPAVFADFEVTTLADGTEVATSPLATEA
In words: Inhibition of Mycobacterium tuberculosis H37Rv ThyX expressed in Escherichia coli BL21(DE3) using 10 uM dUMP as substrate in presence of FAD cofactor at 200 uM incubated for 10 mins prior to the injection of NADPH and measured upto 20 mins by NADPH oxidase based spectrophotometric analysis. To be noted: time 30.0 min.

In experiment [2] the target is T1, Flavin-dependent thymidylate synthase (Mycobacterium tuberculosis). In words: Inhibition of Mycobacterium tuberculosis H37Rv ThyX expressed in Escherichia coli BL21(DE3) using 100 uM dUMP as substrate in presence of FAD cofactor at 200 uM incubated for 10 mins prior to the injection of NADPH and measured upto 20 mins by NADPH oxidase based spectrophotometric analysis relative to control. To be noted: time 30.0 min. Put shortly:
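Mtb ThyX from E. coli BL21(DE3)/pLysS carrying pET24d, purified and stored at −20 °C, with a FAD:ThyX ratio of 1:3. Compound was preincubated 10 min at 25 °C. Injected NADPH started the reaction, and A340 fall was read up to 20 min. Duplicates; % inhibition = (1−Vi/Vo)×100 from initial rates.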

The target is the same in experiment [3]. Nature of the experiment: Inhibition of Mycobacterium tuberculosis H37Rv ThyX expressed in Escherichia coli BL21(DE3) using 100 uM dUMP as substrate in absence of FAD cofactor at 200 uM incubated for 10 mins prior to the injection of NADPH and measured upto 20 mins by NADPH oxidase based spectrophotometric analysis. To be noted: time 30.0 min.
The nature of experiment [4]: Inhibition of flavin-dependent thymidylate synthetase (unknown origin). Further details: species or system Bacteria.

This is an account of results in ChEMBL document CHEMBL4823301, “Synthesis of acyclic nucleoside phosphonates targeting flavin-dependent thymidylate synthase in Mycobacterium tuberculosis” (Bioorg Med Chem, 2021).

The source made the active and inactive calls. The rule behind the calls is not given here.

The inhibition is the share of the control response that was lost under treatment. Consider `CCCCCCCC(=O)NCC#Cc1cn(CC=CCP(=O)(O)O)c(=O)[nH]c1=O`, for which the inhibition entry in experiment [1] and in experiment [3] was “inactive” throughout. Moreover, the inhibition in experiment [2] is 0%.
In the case of `CCCCCCCC(=O)NCC#Cc1ccc2c(c1)c(=O)[nH]c(=O)n2CC=CCP(=O)(O)O`, the inhibition entry in experiment [1] and in experiment [3] was “inactive” throughout. The inhibition in experiment [2] was found to be 0%.
On to `COc1ccc2c(=O)[nH]c(=O)n(CC=CCP(=O)(O)O)c2c1`, for which the inhibition entry in experiment [1] and in experiment [3] was “inactive” throughout. The inhibition in experiment [2] was determined as 26.4%.
Regarding `CCCCCCNC(=O)NCC#Cc1ccc2c(c1)c(=O)[nH]c(=O)n2CC=CCP(=O)(O)O`, the inhibition entry in experiment [1] and in experiment [3] was “inactive” throughout. Besides, the inhibition in experiment [2] was found to be 14.9%.
As for `O=C(Cc1ccccc1)NCC#Cc1ccc2c(c1)c(=O)[nH]c(=O)n2CC=CCP(=O)(O)O`, the inhibition entry in experiment [1] and in experiment [3] was “inactive” throughout. In experiment [2], the inhibition was 0%.
On to `CCCCCCNC(=O)NCC#Cc1cn(CC=CCP(=O)(O)O)c(=O)[nH]c1=O`, for which the inhibition result in experiment [1] and in experiment [3] was “inactive” in each case. Also, the inhibition in experiment [2] came to 0%.
With `O=c1[nH]c(=O)n(CC=CCP(=O)(O)O)c2ccccc12`, the inhibition result in experiment [1] and in experiment [3] was “inactive” each time. Besides, the inhibition in experiment [2] was found to be 15.8%.
A word on the Ki: it is a dissociation constant, usually derived from enzyme kinetics or from competition with a known ligand. Higher therefore signals a looser hold on the target. In turn, `O=C1c2ccccc2C(=O)C(c2ccco2)C1O` (configuration not stated) had a Ki in experiment [4] of 28 nM. In other words, the double-digit nanomolar range.
Regarding `O=c1[nH]c(=O)n(CC=CCP(=O)(O)O)cc1Cc1ccccc1`, the inhibition result in experiment [1] and in experiment [3] was “inactive” each time. Further, the inhibition in experiment [2] came out at 23.7%.
As to `CCCCCCNC(=O)NCC#Cc1ccc2c(=O)[nH]c(=O)n(CC=CCP(=O)(O)O)c2c1`, the inhibition result in experiment [1] and in experiment [3] was “inactive” throughout. For the same compound, the inhibition in experiment [2] turned out to be 31.8%.
For `Cc1ccc2c(c1)c(=O)[nH]c(=O)n2CC=CCP(=O)(O)O`, the inhibition entry in experiment [1] and in experiment [3] was “inactive” each time. Further, the inhibition in experiment [2] stood at 26.2%.
With `O=C(Cc1ccccc1)NCC#Cc1ccc2c(=O)[nH]c(=O)n(CC=CCP(=O)(O)O)c2c1`, the inhibition result in experiment [1] and in experiment [3] was “inactive” throughout. Further, the inhibition in experiment [2] was determined as 14.7%.
In the case of `CCCCCCCC(=O)NCC#Cc1ccc2c(=O)[nH]c(=O)n(CC=CCP(=O)(O)O)c2c1`, the inhibition result in experiment [1] and in experiment [3] was “inactive” each time. Moreover, the inhibition in experiment [2] was found to be 14.9%.
